Bioassay records (PubChem BioAssay)
APJ antagonist: antagonists of human apelin receptor APJ, primary screen, CHO-K1 cells, beta-arrestin complementation, luminescence; P35414; inhibition, % at 20 µM; hit rate 0.32% among 330,000; AID 2521, 2010;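 active = inhibition above about 40% at 20 µM, limit read from the data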;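 note: cells challenged with 10 nM apelin-13 agonist together with compound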
CXCR6 inh: CXCR6 receptor inhibitors, primary screen, cell-based, beta-arrestin, luminescence, CHO-K1 PathHunter, 1536-well. C-X-C chemokine receptor type 6 (Homo sapiens), O00574. inhibition, % at 20 µM. hit rate 0.36% among 360,000; in the data active = inhibition above about 34%, passing the limit was not always enough;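 note: antagonist mode with CXCL16 agonist at 10 nM final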
Target sequence (O00574 whole entry, looked up): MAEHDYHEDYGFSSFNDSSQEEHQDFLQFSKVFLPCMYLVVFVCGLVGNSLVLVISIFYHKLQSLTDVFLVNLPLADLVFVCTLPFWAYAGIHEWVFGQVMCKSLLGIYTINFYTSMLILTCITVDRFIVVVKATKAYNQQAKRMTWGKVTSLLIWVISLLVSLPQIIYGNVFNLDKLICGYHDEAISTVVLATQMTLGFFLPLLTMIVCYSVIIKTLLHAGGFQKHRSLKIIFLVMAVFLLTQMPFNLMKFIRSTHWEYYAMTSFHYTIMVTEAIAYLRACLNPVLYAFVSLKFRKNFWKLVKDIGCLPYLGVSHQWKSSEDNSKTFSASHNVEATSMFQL
APJ ag: agonists of human apelin receptor APJ, primary screen, CHO-K1 cells, PathHunter beta-arrestin, luminescence; 0% DMSO wells, 100% apelin; hit rate 0.11% among 330,000; AID 2520, 2010; P35414; activation, % at 20 µM;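 active = activation more than six SD over the plate average, tested at 20 µM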
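Material: CHO-K1 APJ beta-arrestin complementation cell line; Input: cell density 1000 per well; Incubation: compound stimulation 90 min at 25 °C, detection 60 min; Signal: luminescence from split beta-galactosidase complementation, Galacton Star/Emerald II substrate; Controls: DMSO-only wells as negative, 10 nM Apelin-13 as positive control.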
CCR6 antag: CCR6 receptor antagonists, primary screen, cell-based, CHO-K1, luminescence, beta-arrestin, uHTS; CHO-K1 CCR6 PathHunter beta-arrestin, CCL20-stimulated; AID 493098, 2011; hit rate 0.49% among 340,000; C-C chemokine receptor type 6 (Homo sapiens), P51684; inhibition, % at 20 µM;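 active = compounds whose inhibition of the agonist-driven luminescence signal at 20 µM reaches about 50%, limit read from the data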;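 note: cells stimulated with CCL20 at 14 nM final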
EBI2 antag: EBI2 receptor antagonists, beta-arrestin recruitment, primary screen, cell-based, luminescence, 7a,25-OHC stimulation, uHTS | AID 651636, 2012 | 7a,25-OHC stimulated | hit rate 0.81% among 360,000 | inhibition, % at 5 µM | G-protein coupled receptor 183 (Homo sapiens), P32249; in the data active = inhibition above about 38%;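 note: enzyme fragment complementation signal reports receptor beta-arrestin coupling in cells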
Large screens that a line does not name were inactive. Most compounds without a hit are left out; they make up all but 1.5% or so of the library.

O=C(Nc1ccc2c(c1)CCC2)c1ncoc1-c1ccccc1F	none
COc1ccc(CNC(=O)CCc2c(C)nc3cc(-c4ccccc4OC)nn3c2C)cc1	none
Cc1ccc2nc(-c3ccc(Cl)cc3)c(Cc3cccc(Cl)c3)n2c1	none (no result: APJ antagonist, APJ ag, CCR6 antag)
O=C(OCn1ncc(Br)c(Br)c1=O)c1ccc(F)cc1	CXCR6 inh 47.1, EBI2 antag 50.0
Cc1ccc(C(=O)NCCc2ccc(S(=O)(=O)N3CCCC3)cc2)cc1	none
CC(C)C[C@H]1C(=O)N2CCC[C@H]2[C@]2(O)O[C@](NC(=O)C3C=C4c5cccc6[nH]c(Br)c(c56)C[C@H]4N(C)C3)(C(C)C)C(=O)N12 (stereo partly specified)	EBI2 antag 90
Cc1ccc(C)c(NC(=S)N(Cc2ccc(Cl)cc2)Cc2ccc(C(=O)O)cc2)c1	none
O=C(NCCc1ccc(Cl)cc1Cl)C1=CC=CN2CCS(=O)(=O)N=C12	none
CN(C)CC(O)c1ccc(C=Cc2ccc(Cl)cc2)cc1 (stereo unspecified)	CCR6 antag 88 (no result: APJ antagonist, APJ ag)
COc1ccc(/C=c2\sc3nc(=O)c(C)nn3c2=O)c(OC)c1	CCR6 antag 82.7
CCOC(=O)CSC1=NC(=O)/C(=C/c2ccc(OC)cc2)S1	CCR6 antag 54.0
CNC(=S)N1N=C(c2ccc(C)cc2)CC1c1ccc(OC)cc1 (stereo unspecified)	EBI2 antag 87.0
CCOC(=O)c1csc(Nc2nc3ccc(F)cc3s2)n1	APJ antagonist 42.2
C=CC(=O)N1C/C(=C/c2ccccc2)C(=O)/C(=C\c2ccccc2)C1	CXCR6 inh 37.5, CCR6 antag 64.1 (no result: APJ antagonist, APJ ag)
CCOC(=O)c1cccc(NC(=O)/C=C/c2cccc([N+](=O)[O-])c2)c1	none
CCCCNc1c(-c2ccc(-c3ccc(C(C)=O)cc3)c(OC)c2)nc2cnccn12	EBI2 antag 49
O=C1N=c2ccccc2=C1c1sc(Nc2ccc(O)cc2)nc1O	CXCR6 inh 50.2, CCR6 antag 57.0 (no result: APJ antagonist, APJ ag)
COc1ccc(NS(=O)(=O)c2cccc(C(=O)NNC(=O)c3ccc(=O)[nH]c3)c2)cc1	none
CCS(=O)(=O)c1ccc(OC)c(N=Nc2ccc(O)c3ncccc23)c1	none
C[C@H](NC(=O)COc1ccccc1)C(=O)OCC(=O)c1cc2ccccc2o1	CXCR6 inh 48.0, CCR6 antag 76.0 (no result: APJ antagonist, APJ ag)
CSCCC(NS(=O)(=O)c1ccc2c(c1)OCCO2)C(=O)N(C)Cc1ccccc1F (stereo unspecified)	none
O=C1C(Cl)=C(NC(=O)c2ccccc2)C(=O)C(Cl)=C1NC(=O)c1ccccc1	CXCR6 inh 88 (no result: CCR6 antag)
CN(CC(=O)Nc1ccc(Cl)c(C(F)(F)F)c1)C(=O)C1CCC1	none
CC1=NN(c2ccc(Cl)cc2)C(=O)/C1=C\c1cccn1-c1ccc(S(N)(=O)=O)cc1	EBI2 antag 59.7
COc1ccccc1C(=O)N/C(N)=N/c1nc2ccccc2o1	CCR6 antag 75.4
CCN(CC)CCCN1C(=O)C(O)=C(C(=O)c2ccco2)C1c1ccc(OC(C)C)cc1 (stereo unspecified)	CCR6 antag 93
O=C(NC1=C(Nc2ccc(Cl)cc2)C(=O)c2ccccc2C1=O)c1ccccc1	none
COc1ccc(CNC(=O)C2CCN(S(=O)(=O)c3ccc(N4CCCC4=O)cc3)CC2)cc1	none (no result: APJ antagonist, APJ ag, CCR6 antag)
CC(C)(C)c1ccc(OCC(=O)NNC(=S)NC(=O)c2ccco2)c(Br)c1	CCR6 antag 55.6
COc1ccc(CCNC(=O)c2cnc3ccccc3n2)cc1	none
O=C(CCNS(=O)(=O)c1ccccc1)N1CCC(Cc2ccccc2)CC1	none
COc1cc(/C=N/NC(=O)C(Cc2c[nH]c3ccccc23)NC(=O)OCC(C)C)cc([N+](=O)[O-])c1O (stereo unspecified)	APJ antagonist 44.4
C/C(=N\Nc1cc(-c2ccccc2)nc(-c2ccccc2)n1)c1ccc(O)c(C)c1	EBI2 antag 51.2
CN1C[C@@H]2[C@@H]3C(=O)N(Cc4ccccc4)C(=O)[C@@H]3[C@](C)(C1=O)N2C(=O)c1ccc(F)cc1	none (no result: APJ antagonist, APJ ag)
O=C(OCn1ncc(Br)c(Br)c1=O)c1ccccc1Cl	CXCR6 inh 49.4, EBI2 antag 46.9
CCOc1ccccc1NC(=O)CSc1nncc2ccccc12	none
COc1cc(/C=N/NC(=O)C(Cc2c[nH]c3ccccc23)NC(=O)OCc2ccccc2)cc([N+](=O)[O-])c1O (stereo unspecified)	none (no result: APJ antagonist, APJ ag)
COC(=O)[C@]12CCCCC=C1N(Cc1ccc3c(c1)OCO3)C(=O)[C@H](CC(=O)N1CCC(c3ccccc3)CC1)C2	none (no result: APJ antagonist, CXCR6 inh, APJ ag, CCR6 antag)
